Activity calls are given as the source filed them. The calls are words filed in the database; no cut-off is given here. Where a SMILES comes first, the peptide text is derived from it. The star is where a group is joined. Cbz = O=C(OCc1ccccc1)*; CH2F = FC*
System: Jurkat
Assay: Protection against staurosporine-induced apoptosis in human Jurkat assessed as increase in cell viability at 20 uM measured after 24 hrs by MTS assay
Assay type: functional, cell-based
Settings: not given
For `CC(C)[C@H](NC(=O)OCc1ccccc1)C(=O)N[C@@H](C)C(=O)N[C@@H](CC(=O)O)C(=O)CF` (Cbz-Val-Ala-Asp-CH2F), the Activity was “inactive”.

System: Jurkat
Assay: Protection against TRAIL-induced apoptosis in human Jurkat assessed as increase in cell viability at 20 uM measured after 24 hrs by MTS assay
Assay type: functional, cell-based
Settings: not given
With `CC(C)[C@H](NC(=O)OCc1ccccc1)C(=O)N[C@@H](C)C(=O)N[C@@H](CC(=O)O)C(=O)CF` (Cbz-Val-Ala-Asp-CH2F) the Activity was “inactive”.

System: not listed separately
Assay: Cytotoxicity against human FADD-deficient Jurkat I 2.1 cells assessed as reduction in cell viability at >10 uM measured after 24 hrs by MTS assay
Assay type: cell-based
Settings: jurkat i 2.1, 24 h
In the case of `O=[N+]([O-])c1ccc2nc(Nc3ccccc3)[nH]c2c1`, the Activity is reported as “Toxic”. For `CC(C)CNc1nc2ccc([N+](=O)[O-])cc2[nH]1`, the Activity was “Toxic”. In the case of `O=[N+]([O-])c1ccc2nc(NC3CCCCC3)[nH]c2c1`, the Activity is reported as “Toxic”.

Target: T1, Receptor-interacting serine/threonine-protein kinase 1 (Homo sapiens) (UniProt Q13546)
T1 sequence (whole entry): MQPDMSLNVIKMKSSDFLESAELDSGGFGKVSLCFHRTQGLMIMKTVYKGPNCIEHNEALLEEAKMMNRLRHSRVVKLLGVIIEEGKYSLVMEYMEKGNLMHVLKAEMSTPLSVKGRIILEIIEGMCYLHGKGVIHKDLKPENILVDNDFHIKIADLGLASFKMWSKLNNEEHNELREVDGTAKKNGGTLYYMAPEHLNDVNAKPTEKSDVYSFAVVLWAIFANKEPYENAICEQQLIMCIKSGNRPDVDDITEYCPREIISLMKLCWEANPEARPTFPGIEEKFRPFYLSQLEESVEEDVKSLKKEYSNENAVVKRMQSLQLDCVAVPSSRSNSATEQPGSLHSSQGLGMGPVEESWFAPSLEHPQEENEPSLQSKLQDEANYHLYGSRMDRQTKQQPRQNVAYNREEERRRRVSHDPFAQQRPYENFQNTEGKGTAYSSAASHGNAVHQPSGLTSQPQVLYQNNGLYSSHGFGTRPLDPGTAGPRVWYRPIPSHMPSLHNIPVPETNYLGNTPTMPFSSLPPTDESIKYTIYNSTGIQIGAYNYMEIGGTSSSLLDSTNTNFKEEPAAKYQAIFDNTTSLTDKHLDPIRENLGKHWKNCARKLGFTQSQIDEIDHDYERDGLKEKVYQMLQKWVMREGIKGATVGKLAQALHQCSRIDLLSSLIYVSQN
Assay: Inhibition of RIPK1 in human FADD-deficient Jurkat I 2.1 cells assessed as protection against TNFalpha-induced necroptosis by measuring remaining viable cells at 10 uM measured after 24 hrs by MTS assay relative to TNFalpha
Assay type: cell-based
Settings: not given
Method in brief: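 FADD-deficient Jurkat cells co-treated 24 h with 10 ng/ml human recombinant TNF-α and 10 μM compound; MTS viability normalized to DMSO control (100%); protection delta = viability with TNF-α plus compound minus viability with TNF-α alone (negative if toxic); n = 3.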
For `O=[N+]([O-])c1ccc2nc(Nc3ccccc3)[nH]c2c1`, the Activity was 41.9%. With `CCCCNc1nc2ccc(C(=O)OC)cc2[nH]1` the Activity was 2.9%. In the case of `CCCNc1nc2ccc([N+](=O)[O-])cc2[nH]1`, the Activity is reported as 20%. For `CCCCCCCCNc1nc2ccc([N+](=O)[O-])cc2[nH]1`, the Activity was 6.4%. `CCOC(=O)CNc1nc2ccc([N+](=O)[O-])cc2[nH]1` gave an Activity of 15.3%. With `CCCCNc1nc2cc(C(F)(F)F)cc(Br)c2[nH]1` the Activity was 23.7%. `CCCCNc1nc2ccc(-c3cn(Cc4ccccc4)nn3)cc2[nH]1` showed an Activity of -10.5%. In the case of `C#Cc1ccc2nc(NCCCC)[nH]c2c1`, the Activity is reported as -21.3%. With `CCCCNc1nc2cccc(C(=O)OC)c2[nH]1` the Activity was 29.2%. In the case of `CCCCNc1nc2ccc(C#N)cc2[nH]1`, the Activity is reported as 6.3%. `O=[N+]([O-])c1ccc(Nc2nc3ccc([N+](=O)[O-])cc3[nH]2)cc1` gave an Activity of 3.6%. Molecule `Clc1ccc2nc(NC3CCCCC3)[nH]c2c1` has an Activity of 38.2%. Work on `Cc1ccc2nc(NC3CCCCC3)[nH]c2c1` yielded an Activity of 7%. Work on `COC(=O)c1cccc2nc(NC3CCCCC3)[nH]c12` yielded an Activity of 21.7%. For `CCCCNc1nc2ccc(-n3cnnn3)cc2[nH]1`, the Activity was -1.32%. Molecule `CCCCNc1nc2ccc(C#C[Si](C)(C)C)cc2[nH]1` has an Activity of -18.5%. For `CCNC(=O)CNc1nc2ccc([N+](=O)[O-])cc2[nH]1`, the Activity was 1.9%. For `CCCCNc1nc2ccc(C(=O)NCc3ccccc3)cc2[nH]1`, the Activity was 5%. In the case of `O=[N+]([O-])c1cccc2nc(Nc3ccccc3)[nH]c12`, the Activity is reported as 0%. For `Brc1ccc2nc(NC3CCCCC3)[nH]c2c1`, the Activity was 43.7%. For `CCNc1nc2ccc(-c3ccccc3Cl)cc2[nH]1`, the Activity was 4.9%. For `O=[N+]([O-])c1cccc2nc(NCc3ccccc3)[nH]c12`, the Activity was 5.1%. In the case of `Oc1ccc(-c2cc3cccnc3[nH]2)cc1`, the Activity is reported as 57.9%. `CCCCNc1nc2ccc(C(=O)NCCc3ccccc3)cc2[nH]1` showed an Activity of 2.6%. `O=[N+]([O-])c1ccc2nc(NCc3ccccc3)[nH]c2c1` gave an Activity of 9%. `CCCCNc1nc2ccc(I)cc2[nH]1` showed an Activity of -16.3%. For `CCCCNc1nc2ccc(Br)cc2[nH]1`, the Activity was 7.3%. In the case of `CCCCNc1nc2ccc(C(=O)NCCCc3ccccc3)cc2[nH]1`, the Activity is reported as -3.6%. For `N#Cc1ccc(Nc2nc3ccc([N+](=O)[O-])cc3[nH]2)cc1`, the Activity was -31.4%. In the case of `O=[N+]([O-])c1ccc2sc(Cl)nc2c1`, the Activity is reported as 0.1%. Work on `CCCCNc1nc2ccc([N+](=O)[O-])cc2s1` yielded an Activity of 28%. Molecule `O=[N+]([O-])c1ccc2nc(Nc3ccc(C(F)(F)F)cc3)[nH]c2c1` has an Activity of -30.8%. Molecule `CCCCNc1nc2cccc([N+](=O)[O-])c2[nH]1` has an Activity of 1.2%. `CCCCNc1nc2ccc(-c3cccc([N+](=O)[O-])c3)cc2[nH]1` gave an Activity of -20.6%. With `CC(C)CNc1nc2ccc([N+](=O)[O-])cc2[nH]1` the Activity was 53.7%. For `CCCCNc1nc2ccc(-c3cccs3)cc2[nH]1`, the Activity was -20.5%. `CN(C)c1ccc(Nc2nc3ccc([N+](=O)[O-])cc3[nH]2)cc1` gave an Activity of 14%. Work on `CCNc1nc2ccc(-c3cccc([N+](=O)[O-])c3)cc2[nH]1` yielded an Activity of -19.4%. Molecule `CCCCNc1nc2ccc(-c3cccc(OC)c3)cc2[nH]1` has an Activity of -16.8%. `CCCCCCNc1nc2ccc([N+](=O)[O-])cc2[nH]1` gave an Activity of 23.6%. Molecule `COCCNc1nc2cccc([N+](=O)[O-])c2[nH]1` has an Activity of -2.3%. With `CCNc1nc2ccc(-c3cccc(OC)c3)cc2[nH]1` the Activity was -12.8%. `C=CCNc1nc2ccc([N+](=O)[O-])cc2[nH]1` gave an Activity of 4.7%. Work on `O=[N+]([O-])c1ccc2nc(Nc3ccc(Br)cc3)[nH]c2c1` yielded an Activity of -6.1%. For `CC(C)Nc1nc2ccc([N+](=O)[O-])cc2[nH]1`, the Activity was 16.2%. `O=[N+]([O-])c1ccc2nc(NC3CCCCC3)[nH]c2c1` gave an Activity of 68.1%. Molecule `CCCCNC(=O)CNc1nc2ccc([N+](=O)[O-])cc2[nH]1` has an Activity of 4.6%. Work on `O=C(Nc1nc2ccc([N+](=O)[O-])cc2[nH]1)c1ccccc1` yielded an Activity of -21.3%. Work on `CCNc1nc2ccc(Br)cc2[nH]1` yielded an Activity of 10.4%. For `C#CCNc1nc2ccc([N+](=O)[O-])cc2[nH]1`, the Activity was 3.4%. `CC(C)Nc1nc2cccc([N+](=O)[O-])c2[nH]1` gave an Activity of 1%. In the case of `COCCNc1nc2ccc([N+](=O)[O-])cc2[nH]1`, the Activity is reported as 5.6%. In the case of `O=[N+]([O-])c1cccc2nc(NC3CCCCC3)[nH]c12`, the Activity is reported as 13%. For `CCNc1nc2ccc([N+](=O)[O-])cc2[nH]1`, the Activity was 6.4%.
